# This is one part of a sample in which hits are shown more often than they occur.
# CHOP UPR activ: activators of apoptotic CHOP UPR arm, primary screen, cell-based, CHO-CHOP luciferase reporter, luminescence, uHTS | UPR activation; percent of tunicamycin response over DMSO baseline | activation, % at 10 µM | 0.34% of 330,000 active | AID 449763, 2010;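 active = at 10 µM dose, activation of 40% or more, normalized to positive control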;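 note: 100% = tunicamycin at 10 µg/mL and 0% = DMSO alone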
#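 measured by = luciferase luminescence | assay system = CHO-CHOP cells, stable luciferase reporter of PERK-eIF2a-CHOP signalling | amount = 500 reporter cells seeded per well | timing = 6 h compound exposure at 37 °C after overnight seeding | controls = positive tunicamycin 10 µg/mL, negative DMSO alone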
# Jurkat NFkB inh: inhibitors of induced NF-kB luciferase reporter, primary screen, TCR NF-kB activation inhibitor project, cell-based, luminescence, uHTS; Jurkat, PMA/ionomycin-induced NF-kB luciferase reporter; inhibition, % at 4 µM; 0.53% of 330,000 active; AID 435003, 2010; in the data active = inhibition above about 50%
# XBP1 UPR activ: activators of adaptive XBP1 UPR arm, primary screen, cell-based, CHO-XBP1 luciferase reporter, luminescence, uHTS. 0.33% of 330,000 active. AID 463104, 2010. activation, % at 20 µM. IRE1-XBP1 UPR activation; percent of tunicamycin response, DMSO as zero;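 active = versus positive control, 20 µM dose yields 30% or more activation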;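 note: 100% = tunicamycin at 10 µg/mL and 0% = DMSO only wells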
#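 Test system: CHO-XBP1 luciferase reporter cells | Buffer or medium: Serum-containing F12 medium, 10% FBS | Schedule: 6 h compound exposure at 37 °C, 5% CO2 | Detection: Steady-Glo luciferase glow luminescence, 10 min after reagent addition | Read-out basis: Activation, % of tunicamycin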
# 697 NFkB inh: inhibitors of PMA/ionomycin-induced NF-kB reporter, 697 cells, primary screen, B-cell NF-kB inhibitor project, cell-based, luminescence, uHTS; inhibition, % at 4 µM; 0.33% of 330,000 active; 697 B-cell NF-kB luciferase reporter, 16 h; in the data active = inhibition above about 35%
# CHOP inh: inhibitors of CHOP promoter induction, primary screen, cell-based, unfolded protein response, luciferase reporter; CHO-K1 CHOP-promoter luciferase, tunicamycin-induced, 15-18 h; inhibition, % at 10 µM; 3.8% of 220,000 active; AID 2732, 2010;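 active = compounds that reduced the stress-induced luciferase reporter signal by more than about 70% of percent inhibition, limit read from the data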;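 note: 0% = tunicamycin plus vehicle and 100% = wells without tunicamycin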
# CHOP confirm: retest of CHOP induction inhibitors, confirmation, cell-based | shares compounds with CHOP inh | CHO-CHOP promoter luciferase reporter, tunicamycin-induced, luminescence | inhibition, % at 10 µM | 45% of 2,100 active;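 active = mean of three repeat readings of reporter signal inhibition above a set limit, cut at about 70% in these data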;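 note: 0% = tunicamycin plus vehicle and 100% = wells lacking tunicamycin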
# Active calls of the source: *; . = not tested or not shown.
SMILES,CHOP UPR activ,Jurkat NFkB inh,XBP1 UPR activ,697 NFkB inh,CHOP inh,CHOP confirm
O=C(Nc1cc(Cl)ccc1O)c1cc2n(n1)C(C(F)(F)F)CC(c1ccc3c(c1)OCO3)N2 (configuration not stated),-3,21,-5,-5,105*,89*
O=C(Nc1ccnn1C1CCN(Cc2ccc(CO)o2)CC1)c1ccc2c(c1)OCO2,1,-3,-6,20,.,.
COc1ccc(NC(=O)CC2C(=O)N(c3ccc(F)cc3)C(=S)N2NC(=O)c2ccc(Cl)cc2)cc1 (configuration not stated),2,5,-1,-23,106*,43
Cn1c(C(=O)N2CCN(c3ccc(Cl)cc3)CC2)cc2c(=O)[nH]c3ccccc3c21,0,4,2,-16,10,.
O=C(N/N=C/c1c[nH]c2ccccc12)c1cc(-c2ccc(-c3ccccc3)cc2)n[nH]1,29,-22,4,-51,109*,40
CC1CC(C)(C)N(C(=O)CN2C(=O)CCC2=O)c2ccccc21 (configuration not stated),1,1,0,7,.,.
COc1cc(-c2nc3ccc4ccccc4c3c3c2CCC3)cc(OC)c1O,1,3,-3,1,102*,106*
FC(F)(F)c1cccc(NC(=S)NCC2COc3ccccc3O2)c1 (configuration not stated),-1,-3,0,7,103*,2
O=C(N/N=C/c1cc([N+](=O)[O-])ccc1O)c1cccc2cc[nH]c12,0,28,6,-23,35,.
C=CCOc1ccc2c(c1)C(=NO)c1cc(OCC=C)ccc1-2,2,-11,7,-65,104*,59
Cc1ccc(Sc2ccc(NC(=O)c3ccc(S(C)(=O)=O)cc3Cl)cc2)cc1,1,-2,1,0,98*,65
O=Cc1ccc(OCc2cccc(C(F)(F)F)c2)cc1O,1,-3,-2,11,47,.
CCOCCCN(C(=O)CNC(=O)c1ccco1)C(C(=O)NC1CCCC1)c1cccc(OC)c1 (configuration not stated),2,12,-3,4,.,.
CC(C)c1ccc(NC2CCCN(C(=O)CCn3cnnn3)C2)cc1 (configuration not stated),2,-12,-1,-2,.,.
O=S(=O)(/N=C(/Sc1ccccc1)c1ccccc1)c1ccccc1,4,-1,5,17,112*,60
O=C(N/N=C/c1cccc(O)c1)c1ccc(COc2ccc3c(c2)CCC3)o1,3,-8,-2,-91,109*,-4
CCOC(=O)c1c(N2C(=O)C=CC2=O)sc(C)c1C,36,0,-3,10,109*,7
Cc1cc(C)nc(NS(=O)(=O)c2ccc(NC(=O)c3cc(-c4ccccc4)nc4ccccc34)cc2)n1,1,1,1,33,102*,25
CCN(C[C@H]1N[C@@](Cc2ccccc2)(C(=O)OC)[C@H]2C(=O)N(C)C(=O)[C@@H]12)C(=O)Nc1ccc(C(F)(F)F)cc1,1,3,-2,2,.,.
CC(Oc1ccccc1)C(=O)N=Nc1c(O)[nH]c2ccc(Br)cc12 (configuration not stated),0,2,-3,-4,101*,-4
CCOc1ccc(NC(=O)CCSc2nc3c(c(CC)c2C#N)C(=O)CC(C)(C)C3)cc1,-4,0,-3,14,54,.
COc1cc(/C=C(\C#N)C(=O)NCCc2ccccc2)cc(OC)c1O,-1,5,-3,-10,-8,.
O=C(O)CC(CC(=O)O)(C(=O)O)c1ccccc1,-1,2,2,-25,-2,.
O=C(N=Nc1c(O)[nH]c2ccccc12)c1cccc(S(=O)(=O)N2CCCCC2)c1,3,4,14,-12,97*,-27
CC1(C)CC(=O)c2cnc(N3CCc4ccccc4C3)nc2C1,3,-100,2,-241,67,.
CCOc1ccc(/C=N/NC(=O)Cc2csc(Nc3cccc(C(F)(F)F)c3)n2)cc1,0,6,-3,-16,106*,32
CCN(CC)S(=O)(=O)c1ccc(N2CC(C(=O)NCCc3c[nH]c4ccccc34)CC2=O)cc1 (configuration not stated),-2,2,-1,-1,.,.
Oc1ccc(Br)cc1-c1cc(-c2ccc(Cl)cc2)n[nH]1,2,-32,6,-58,104*,16
CC1=C/C(=C(\c2cc(C)c(O)c(Br)c2)c2ccccc2S(=O)(=O)O)C=C(Br)C1=O,-3,3,-4,-3,.,.

# Compound activity from PubChem BioAssay.
